According to ChEMBL document CHEMBL2375244 (J Med Chem, 2013):
The source made the active and inactive calls. No cut-off for these calls is given here.

Key:
[1] = molecular target: T1, CDK2/Cyclin A2 (Homo sapiens, UniProt P24941); test: Inhibition of human CDK2/Cyclin A2 using PKTPKKAKKL as substrate by fluorescence assay; assay type: protein-complex assay
[2] = molecular target: T1, CDK2/Cyclin A2; test: Inhibition of human CDK2/Cyclin A2 using PKTPKKAKKL as substrate by P33-radiolabeled assay; assay type: protein-complex assay
How it was run: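 Radiometric (P33) kinase assay run by a contract lab on CDK–cyclin complexes. Inhibitor tested in duplicate at 0.05 nM to 1000 nM with ATP at 10 μM. […] For the in-house assays, IC50 was obtained by Hill-equation fitting.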

[3] = tested on: NCI-H929; test: Induction of apoptosis in human NCI-H929 cells assessed as increase in cleaved caspase-3 level at […] after 24 hrs by FACS flow cytometric analysis relative to control; assay type: functional
[4] = molecular target: Cyclin-dependent kinase 2 (Homo sapiens) (UniProt P24941); test: Inhibition of CDK2-mediated Rb phosphorylation at Ser 807/811 in human NCI-H929 cells at […] after 24 hrs by immunoblotting analysis; assay type: cell-based
[5] = tested on: A673; test: Induction of apoptosis in human A673 cells assessed as caspase-3 activation at 0.05 uM to 5 uM after 24 hrs by luminescence assay relative to control; assay type: functional
How it was run: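 Caspase-3/7 activation measured with a Caspase-Glo 3/7 luminescent assay. Cells were plated as for the high-throughput viability assay and exposed for 24 h to serial dilutions. EC50 was obtained from the dose-response.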

[6] = tested on: BT-549; test: Cytotoxicity against human BT549 cells after 72 hrs by resazurin/resorufin-based fluorescence assay; assay type: functional, cell-based; conditions: BT-549, 72 h
How it was run: (§1)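 CellTiter-Blue viability: 1200 cells per well seeded, incubated overnight at 37 °C, 5% CO₂; drugs serially diluted 2:3 in medium, four replicate wells per concentration plus four diluent-only control wells; 72 h exposure; resazurin reduction to resorufin read by fluorescence (579 nm ex/584 nm em). IC50 is the average of three data sets, each using nine concentrations between 0.004 μM and 12.5 μM.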

[7] = Cytotoxicity against human RPMI18226 cells after 72 hrs by resazurin/resorufin-based fluorescence assay; assay type: functional, cell-based; conditions: RPMI18226, 72 h
[8] = tested on: HOS-TE85; test: Cytotoxicity against human MNNG-HOS cells after 72 hrs by resazurin/resorufin-based fluorescence assay; assay type: functional, cell-based; conditions: HOS-TE85, 72 h
[9] = Cytotoxicity against human NCI-H929 cells after 72 hrs by resazurin/resorufin-based fluorescence assay; assay type: functional, cell-based; conditions: NCI-H929, 72 h
[10] = tested on: SK-UT-1; test: Cytotoxicity against human SK-UT-1 cells after 72 hrs by resazurin/resorufin-based fluorescence assay; assay type: functional, cell-based; conditions: SK-UT-1, 72 h
[11] = tested on: T47D; test: Cytotoxicity against human T47D cells after 72 hrs by resazurin/resorufin-based fluorescence assay; assay type: functional, cell-based
[12] = tested on: A673; test: Cytotoxicity against human A673 cells after 72 hrs by resazurin/resorufin-based fluorescence assay; assay type: functional, cell-based; conditions: A673, 72 h
[13] = tested on: SK-BR-3; test: Cytotoxicity against human SK-BR-3 cells after 72 hrs by resazurin/resorufin-based fluorescence assay; assay type: functional, cell-based; conditions: SK-BR-3, 72 h; how it was run: as §1
[14] = Cytotoxicity against mouse GC-1 cells after 72 hrs by MTT assay; assay type: functional, cell-based; conditions: GC-1, 72 h
How it was run: (§2)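 Cells kept in RPMI or DMEM with 10% FBS at 37 °C, 5% CO₂ and allowed to attach overnight; 72 h with increasing inhibitor concentrations; then 1 mg/mL MTT for 3 h, DMSO solubilisation, OD read at 540 nm. Testis lines had culture conditions adapted to them. Dose-response in triplicate, 9 concentrations between 0.02 and 100 μM, averaged.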

[15] = Cytotoxicity against mouse TM4 cells after 72 hrs by MTT assay; assay type: functional, cell-based; conditions: TM4, 72 h; how it was run: as §2
[16] = Cytotoxicity against mouse GC-2 cells after 72 hrs by MTT assay; assay type: functional, cell-based; conditions: GC-2, 72 h; how it was run: as §2
[17] = tested on: MDA-MB-468; test: Cytotoxicity against human MDA-MB-468 cells after 72 hrs by MTT assay; assay type: functional, cell-based; conditions: MDA-MB-468, 72 h; how it was run: as §2
[18] = molecular target: CDK9/cyclin T1 (Homo sapiens) (UniProt O60563+P50750); test: Inhibition of human CDK9/CyclinT1 at 0.1 uM incubated for 15 mins prior to substrate addition measured after 90 mins by P33-radiolabeled assay relative to control; assay type: protein-complex assay
How it was run: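 Kinome profiling (339-kinase panel) by a contract lab using a P33-radiolabel assay. Each kinase was tested at a single compound concentration of 0.1 μM, in duplicate, with ATP at 10 μM.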

[19] = molecular target: Cyclin-dependent kinase 5/CDK5 activator 1 (Homo sapiens) (UniProt Q00535+Q15078); test: Inhibition of human CDK5/P25 at 0.1 uM incubated for 15 mins prior to substrate addition measured after 90 mins by P33-radiolabeled assay relative to control; assay type: protein-complex assay
Sequence of Cyclin-dependent kinase 5/CDK5 activator 1 (Homo sapiens) (Q00535 whole entry): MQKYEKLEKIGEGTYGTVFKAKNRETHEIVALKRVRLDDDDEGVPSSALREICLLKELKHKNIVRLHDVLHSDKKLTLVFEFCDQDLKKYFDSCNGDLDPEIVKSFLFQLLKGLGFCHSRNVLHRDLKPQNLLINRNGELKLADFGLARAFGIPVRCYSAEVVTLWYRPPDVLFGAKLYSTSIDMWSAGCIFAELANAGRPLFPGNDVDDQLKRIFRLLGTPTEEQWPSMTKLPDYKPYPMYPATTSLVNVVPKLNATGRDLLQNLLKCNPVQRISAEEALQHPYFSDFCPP
Sequence of Cyclin-dependent kinase 5/CDK5 activator 1 (Homo sapiens) (Q15078 99-307 partner limits assumed): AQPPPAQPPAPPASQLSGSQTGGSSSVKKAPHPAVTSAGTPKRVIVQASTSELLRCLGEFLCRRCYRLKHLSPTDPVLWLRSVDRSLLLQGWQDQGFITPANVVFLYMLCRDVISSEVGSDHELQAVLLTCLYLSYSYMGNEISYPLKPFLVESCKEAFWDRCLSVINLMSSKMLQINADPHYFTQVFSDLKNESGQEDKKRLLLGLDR

[20] = molecular target: Dual specificity protein kinase CLK2 (Homo sapiens) (UniProt P49760); test: Inhibition of human CLK2 at 0.1 uM incubated for 15 mins prior to substrate addition measured after 90 mins by P33-radiolabeled assay relative to control
Sequence of Dual specificity protein kinase CLK2 (Homo sapiens) (P49760 whole entry, looked up): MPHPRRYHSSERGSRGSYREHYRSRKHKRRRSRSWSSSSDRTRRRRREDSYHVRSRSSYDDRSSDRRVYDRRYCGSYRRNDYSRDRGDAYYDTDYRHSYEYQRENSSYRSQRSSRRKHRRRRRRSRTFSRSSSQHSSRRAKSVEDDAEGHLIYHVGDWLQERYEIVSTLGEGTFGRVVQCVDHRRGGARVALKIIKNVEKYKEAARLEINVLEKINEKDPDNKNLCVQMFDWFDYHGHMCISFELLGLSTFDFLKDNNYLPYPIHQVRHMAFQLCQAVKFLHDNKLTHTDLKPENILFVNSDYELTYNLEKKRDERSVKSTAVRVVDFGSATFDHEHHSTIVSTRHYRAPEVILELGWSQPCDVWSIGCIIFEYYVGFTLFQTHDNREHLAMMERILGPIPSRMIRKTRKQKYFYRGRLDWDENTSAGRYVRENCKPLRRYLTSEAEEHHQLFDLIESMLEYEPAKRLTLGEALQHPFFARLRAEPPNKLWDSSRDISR

[21] = molecular target: T2, Glycogen synthase kinase-3 beta (Homo sapiens, UniProt P49841); test: Inhibition of human GSK3beta at 0.1 uM incubated for 15 mins prior to substrate addition measured after 90 mins by P33-radiolabeled assay relative to control
Target sequence in this assay (P49841 whole entry, looked up): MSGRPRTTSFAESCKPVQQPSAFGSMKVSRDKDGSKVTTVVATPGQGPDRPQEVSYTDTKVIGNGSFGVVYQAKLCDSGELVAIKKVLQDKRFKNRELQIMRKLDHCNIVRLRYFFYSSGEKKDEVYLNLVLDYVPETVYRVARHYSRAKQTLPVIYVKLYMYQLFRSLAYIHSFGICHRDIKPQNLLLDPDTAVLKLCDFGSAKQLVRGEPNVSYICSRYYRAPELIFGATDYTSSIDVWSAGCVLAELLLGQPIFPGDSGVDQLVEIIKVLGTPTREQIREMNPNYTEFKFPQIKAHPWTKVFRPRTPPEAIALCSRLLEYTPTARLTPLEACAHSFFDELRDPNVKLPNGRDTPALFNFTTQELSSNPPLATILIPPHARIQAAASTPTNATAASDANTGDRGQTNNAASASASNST

[22] = molecular target: Dual specificity tyrosine-phosphorylation-regulated kinase 1A (Homo sapiens) (UniProt Q13627); test: Inhibition of human DYRK1A at 0.1 uM incubated for 15 mins prior to substrate addition measured after 90 mins by P33-radiolabeled assay relative to control
[23] = molecular target: Dual specificity protein kinase CLK1 (Homo sapiens) (UniProt P49759); test: Inhibition of human CLK1 at 0.1 uM incubated for 15 mins prior to substrate addition measured after 90 mins by P33-radiolabeled assay relative to control
Sequence of Dual specificity protein kinase CLK1 (Homo sapiens) (P49759 whole entry, looked up): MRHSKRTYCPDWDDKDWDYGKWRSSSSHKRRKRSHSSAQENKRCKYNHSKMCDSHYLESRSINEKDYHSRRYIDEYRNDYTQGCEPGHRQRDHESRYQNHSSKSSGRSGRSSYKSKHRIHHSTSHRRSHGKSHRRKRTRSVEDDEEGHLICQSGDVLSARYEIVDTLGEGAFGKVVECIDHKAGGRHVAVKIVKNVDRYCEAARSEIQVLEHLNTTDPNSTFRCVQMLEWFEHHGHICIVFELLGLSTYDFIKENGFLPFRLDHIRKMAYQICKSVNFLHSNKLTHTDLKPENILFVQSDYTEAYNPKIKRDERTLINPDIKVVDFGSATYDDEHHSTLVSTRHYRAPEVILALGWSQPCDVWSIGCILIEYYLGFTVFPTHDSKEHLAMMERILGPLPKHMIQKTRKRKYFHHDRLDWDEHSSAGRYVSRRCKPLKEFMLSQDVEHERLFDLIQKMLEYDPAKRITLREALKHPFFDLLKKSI

[24] = molecular target: CDK6/cyclin D3 (Homo sapiens) (UniProt P30281+Q00534); test: Inhibition of human CDK6/Cyclin D3 at 0.1 uM incubated for 15 mins prior to substrate addition measured after 90 mins by P33-radiolabeled assay relative to control; assay type: protein-complex assay
[25] = molecular target: T2, Glycogen synthase kinase-3 beta; test: Inhibition of GSK3beta (unknown origin)-mediated phosphorylation of peptide substrate incubated for 15 mins prior to substrate addition measured after 90 mins by P33-radiolabeled assay
Target sequence in this assay (P49841 whole entry): as the sequence (P49841 whole entry, looked up) above

[26] = molecular target: Cyclin-dependent kinase 7/ cyclin H (Homo sapiens, UniProt P50613); test: Inhibition of CDK7/Cyclin H (unknown origin)-mediated phosphorylation of peptide substrate incubated for 15 mins prior to substrate addition measured after 90 mins by P33-radiolabeled assay; assay type: protein-complex assay
Sequence of Cyclin-dependent kinase 7/ cyclin H (P51946 whole entry): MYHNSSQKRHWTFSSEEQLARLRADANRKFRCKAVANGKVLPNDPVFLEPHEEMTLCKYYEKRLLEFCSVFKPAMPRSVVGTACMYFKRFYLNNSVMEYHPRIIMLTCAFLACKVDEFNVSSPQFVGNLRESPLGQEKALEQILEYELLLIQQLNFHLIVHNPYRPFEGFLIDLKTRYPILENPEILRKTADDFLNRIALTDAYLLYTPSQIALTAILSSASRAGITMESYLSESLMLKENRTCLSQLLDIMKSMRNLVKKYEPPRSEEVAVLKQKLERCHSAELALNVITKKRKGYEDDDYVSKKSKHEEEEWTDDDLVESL
Sequence of Cyclin-dependent kinase 7/ cyclin H (P50613 whole entry): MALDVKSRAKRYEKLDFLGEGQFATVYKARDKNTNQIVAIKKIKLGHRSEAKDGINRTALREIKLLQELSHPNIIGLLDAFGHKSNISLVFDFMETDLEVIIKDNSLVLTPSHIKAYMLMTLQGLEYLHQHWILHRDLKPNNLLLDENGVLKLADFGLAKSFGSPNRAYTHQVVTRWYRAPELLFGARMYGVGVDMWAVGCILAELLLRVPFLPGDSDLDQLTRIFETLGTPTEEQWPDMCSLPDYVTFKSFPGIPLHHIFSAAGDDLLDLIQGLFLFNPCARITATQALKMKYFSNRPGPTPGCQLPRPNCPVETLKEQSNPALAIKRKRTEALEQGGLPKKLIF

[27] = molecular target: CDK6/cyclin D1 (Homo sapiens, UniProt Q00534); test: Inhibition of CDK6/Cyclin D1 (unknown origin)-mediated phosphorylation of peptide substrate incubated for 15 mins prior to substrate addition measured after 90 mins by P33-radiolabeled assay; assay type: protein-complex assay
Sequence of CDK6/cyclin D1 (P24385 whole entry): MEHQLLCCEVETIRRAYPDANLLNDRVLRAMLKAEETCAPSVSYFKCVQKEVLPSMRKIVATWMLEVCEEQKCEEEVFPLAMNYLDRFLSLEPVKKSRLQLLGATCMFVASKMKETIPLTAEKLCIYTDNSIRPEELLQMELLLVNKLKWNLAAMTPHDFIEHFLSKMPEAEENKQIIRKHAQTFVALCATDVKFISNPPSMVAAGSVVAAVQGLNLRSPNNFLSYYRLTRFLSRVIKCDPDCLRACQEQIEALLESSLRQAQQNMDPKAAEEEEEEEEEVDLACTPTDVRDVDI
Sequence of CDK6/cyclin D1 (Q00534 whole entry): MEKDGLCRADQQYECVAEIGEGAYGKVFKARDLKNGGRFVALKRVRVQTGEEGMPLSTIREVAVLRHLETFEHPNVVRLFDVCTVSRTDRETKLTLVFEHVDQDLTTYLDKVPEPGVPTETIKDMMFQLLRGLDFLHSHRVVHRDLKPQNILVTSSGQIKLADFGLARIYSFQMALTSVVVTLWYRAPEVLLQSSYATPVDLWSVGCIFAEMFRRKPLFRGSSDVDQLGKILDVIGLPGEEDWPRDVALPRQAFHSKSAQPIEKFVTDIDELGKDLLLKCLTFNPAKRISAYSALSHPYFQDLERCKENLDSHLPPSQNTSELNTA

[28] = molecular target: Cyclin-dependent kinase 4/cyclin D1 (Homo sapiens, UniProt P11802); test: Inhibition of CDK4/Cyclin D1 (unknown origin)-mediated phosphorylation of peptide substrate incubated for 15 mins prior to substrate addition measured after 90 mins by P33-radiolabeled assay; assay type: protein-complex assay
Sequence of Cyclin-dependent kinase 4/cyclin D1 (P11802 whole entry): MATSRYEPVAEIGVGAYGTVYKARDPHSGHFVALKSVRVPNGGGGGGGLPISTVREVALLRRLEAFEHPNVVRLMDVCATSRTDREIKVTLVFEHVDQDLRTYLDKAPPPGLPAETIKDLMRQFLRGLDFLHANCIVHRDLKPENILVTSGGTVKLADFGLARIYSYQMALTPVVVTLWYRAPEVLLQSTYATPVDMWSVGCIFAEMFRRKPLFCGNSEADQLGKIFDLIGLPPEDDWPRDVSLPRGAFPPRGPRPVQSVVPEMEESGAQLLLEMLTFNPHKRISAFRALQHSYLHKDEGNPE
Sequence of Cyclin-dependent kinase 4/cyclin D1 (P24385 whole entry, further chain): as the sequence (P24385 whole entry) above

[29] = molecular target: CDK3/Cyclin E (Homo sapiens, UniProt Q00526); test: Inhibition of CDK3/Cyclin E (unknown origin)-mediated phosphorylation of peptide substrate incubated for 15 mins prior to substrate addition measured after 90 mins by P33-radiolabeled assay; assay type: protein-complex assay
Sequence of CDK3/Cyclin E (P24864 whole entry): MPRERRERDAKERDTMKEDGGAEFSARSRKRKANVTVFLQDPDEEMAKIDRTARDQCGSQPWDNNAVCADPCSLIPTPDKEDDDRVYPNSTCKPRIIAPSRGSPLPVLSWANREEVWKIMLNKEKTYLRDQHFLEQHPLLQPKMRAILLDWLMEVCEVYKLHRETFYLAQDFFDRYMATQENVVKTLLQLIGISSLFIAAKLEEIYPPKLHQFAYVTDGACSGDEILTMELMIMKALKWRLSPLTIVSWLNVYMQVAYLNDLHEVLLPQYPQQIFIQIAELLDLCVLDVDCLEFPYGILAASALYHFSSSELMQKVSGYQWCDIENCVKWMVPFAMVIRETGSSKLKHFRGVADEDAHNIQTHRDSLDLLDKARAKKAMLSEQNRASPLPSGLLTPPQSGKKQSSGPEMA
Sequence of CDK3/Cyclin E (Q00526 whole entry): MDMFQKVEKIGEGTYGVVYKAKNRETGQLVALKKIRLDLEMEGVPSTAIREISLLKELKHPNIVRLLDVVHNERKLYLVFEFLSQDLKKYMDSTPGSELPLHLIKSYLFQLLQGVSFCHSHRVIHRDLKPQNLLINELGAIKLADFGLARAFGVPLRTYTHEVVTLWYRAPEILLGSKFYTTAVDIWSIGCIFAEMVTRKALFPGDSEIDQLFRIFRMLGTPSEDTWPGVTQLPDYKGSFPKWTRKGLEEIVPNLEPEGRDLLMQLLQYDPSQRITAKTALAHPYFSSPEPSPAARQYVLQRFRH

IC50 [1]: 0.02 µM
IC50 [2]: 0.0015 µM
inhibition [4]: Active
inhibition [18]: 90%
inhibition [19]: 90%
inhibition [20]: 60%
inhibition [21]: 60%
inhibition [22]: 50%
inhibition [23]: 50%
inhibition [24]: 85%
IC50 [25]: 0.107 µM
IC50 [26]: > 1 µM
IC50 [27]: 0.0066 µM
IC50 [28]: 0.004 µM
IC50 [29]: 0.038 µM
SMILES: Nc1nc(Nc2ccc(S(N)(=O)=O)cc2)sc1C(=O)c1ccccc1[N+](=O)[O-]
Activity [3]: 26%
Activity [5]: 196%
IC50 [6]: > 10 µM
IC50 [7]: > 10 µM
IC50 [8]: 3 µM
IC50 [9]: 1.6 µM
IC50 [10]: 1.4 µM
IC50 [11]: 0.5 µM
IC50 [12]: 0.27 µM
IC50 [13]: 0.49 µM
IC50 [14]: 20 µM
IC50 [15]: 16 µM
IC50 [16]: 9 µM
IC50 [17]: 0.3 µM
